ChEMBL document CHEMBL1212762, “In vivo activity of ceftobiprole in murine skin infections due to Staphylococcus aureus and Pseudomonas aeruginosa” (Antimicrob Agents Chemother, 2010)

Tests used:
Pseudomonas aeruginosa [1] = test: Antimicrobial activity against Pseudomonas aeruginosa OC 4351 infected in immunocompromized SKH1 mouse assessed as lesion volume at 25 mg/kg/day, sc measured after 48 hrs postinfection (reference value: 2234 mm3); type: functional; details: route subcutaneous
Staphylococcus aureus [2] = test: Antimicrobial activity against methicillin-susceptible Staphylococcus aureus Smith OC 4172 infected immunocompetent SKH1 mouse assessed as lesion volume at 1.6 mg/kg/day, sc measured after 48 hrs postinfection (reference value: 1181 mm3); details: route subcutaneous
[3] = Half life in Pseudomonas aeruginosa infected immunocompromized SKH1 mouse skin at 50 mg/kg, sc
[4] = fT>MIC in Staphylococcus aureus Smith OC 4172 infected sc dosed SKH1 mouse at 50 mg/kg, sc administered twice at 1 and 3 hrs after infection; type: functional; details: route subcutaneous
Plasma [5] = test: fAUC (0-infinity) in immunocompetent SKH1 mouse plasma at 12.5 mg/kg, sc; type: ADME, organism-based; design: dose 12.5 mg/kg, route subcutaneous; details: in vivo
Method in brief: (§1)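 Female SKH1 hairless mice, immunocompetent or cyclophosphamide-neutropenic, infected s.c. with MRSA OC 8525 or P. aeruginosa OC 4354 on the Cytodex beads (left flank), sterile beads on the right. Single dose 24 h later: s.c. at the nape, or linezolid 50 mg/kg oral. Plasma and skin (DMSO homogenate) sampled over time, HPLC with diode array.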

Plasma [6] = test: fCmax in immunocompromized SKH1 mouse plasma at 50 mg/kg, sc; type: ADME, organism-based; design: dose 50 mg/kg, route subcutaneous; details: in vivo; method in brief: as §1
Plasma [7] = test: fAUC (0-infinity) in immunocompromized SKH1 mouse plasma at 50 mg/kg, sc; type: ADME, organism-based; design: dose 50 mg/kg, route subcutaneous; details: in vivo; method in brief: as §1
[8] = Half life in immunocompromized SKH1 mouse skin at 50 mg/kg, sc; type: ADME, organism-based, Zone of skin; design: dose 50 mg/kg, route subcutaneous; method in brief: as §1
Staphylococcus aureus [9] = test: Antimicrobial activity against methicillin-susceptible Staphylococcus aureus Smith OC 4172 infected in SKH1 mouse assessed as log change in bacterial colony forming unit per gram of skin tissue at 100 mg/kg/day, sc (reference value: 1.6 deltalog CFU); type: functional; details: route subcutaneous
Zone of skin [10] = test: fAUC (0-infinity) in Staphylococcus aureus infected immunocompetent SKH1 mouse skin at 50 mg/kg, sc; type: ADME, organism-based; design: dose 50 mg/kg, route subcutaneous; details: in vivo; method in brief: as §1
[11] = Tmax in Staphylococcus aureus infected […] SKH1 mouse skin at 50 mg/kg, sc; type: ADME, organism-based, Zone of skin; design: dose 50 mg/kg, route subcutaneous
Zone of skin [12] = test: fCmax in immunocompromized SKH1 mouse skin at 50 mg/kg, sc; type: ADME, organism-based; design: dose 50 mg/kg, route subcutaneous; details: in vivo; method in brief: as §1
[13] = fT>MIC in Staphylococcus aureus OC 4172 infected sc dosed SKH1 mouse administered in 24 hrs dosing interval; type: functional
Method in brief: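 Plasma levels came from female hairless SKH1 mice given single s.c. doses at the nape 24 h after flank s.c. infection with Cytodex beads. S. aureus work used immunocompetent mice. P. aeruginosa work used mice made neutropenic with cyclophosphamide i.p., 150 mg/kg at day −5 and 100 mg/kg at day −1. Drug assayed by HPLC with diode-array detection. Noncompartmental analysis.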

Pseudomonas aeruginosa [14] = test: Antimicrobial activity against Pseudomonas aeruginosa OC 4354 infected in immunocompromized SKH1 mouse assessed as lesion volume at 100 mg/kg/day, sc measured after 48 hrs postinfection (reference value: 2195 mm3); type: functional; details: route subcutaneous
Staphylococcus aureus [15] = test: Antimicrobial activity against methicillin-resistant Staphylococcus aureus OC 8525 infected immunocompetent SKH1 mouse assessed as lesion volume at 6.2 mg/kg/day, sc measured after 48 hrs postinfection (reference value: 1535 mm3); details: route subcutaneous
[16] = Half life in immunocompetent SKH1 mouse plasma at 12.5 mg/kg, sc; type: ADME, organism-based; design: dose 12.5 mg/kg, route subcutaneous; method in brief: as §1
Staphylococcus aureus [17] = test: Antimicrobial activity against methicillin-susceptible Staphylococcus aureus Smith OC 4172 infected in SKH1 mouse assessed as log change in bacterial colony forming unit per gram of skin tissue at 25 mg/kg/day, sc (reference value: 1.6 deltalog CFU); type: functional; details: route subcutaneous
Method in brief: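 Female hairless immunocompetent SKH1 mice were anaesthetised and injected s.c. with 0.2 ml Cytodex bead inoculum (0.1% vol/vol beads in BHI; 6.7–7.0 log10 CFU/mouse): MSSA OC 4172 in the left flank, MRSA OC 8525 in the right. Drug was given at 1, 3, 25 and 27 h post-infection. At 48 h, flank lesions were excised, weighed and homogenised in saline, then plated on TSA (18 h, 37°C). The value is Δlog CFU/g versus the inoculum, from 5 mice/dose, run twice and pooled.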

Pseudomonas aeruginosa [18] = test: Antimicrobial activity against Pseudomonas aeruginosa OC 4354 infected in immunocompromized SKH1 mouse assessed as log change in bacterial colony forming unit at 100 mg/kg/day, sc; type: functional; details: route subcutaneous
Method in brief: (§2)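 Female SKH1 hairless mice made neutropenic with ip cyclophosphamide (150 mg/kg 5 days and 100 mg/kg 1 day before infection). 0.2 ml s.c. Cytodex bead (0.1% vol/vol) inoculum in BHI: OC 4351 left flank, OC 4354 right flank. Drug s.c. at 1, 3, 25, 27 h postinfection. Killed at 48 h; skin homogenised in saline, plated on TSA 18 h 37°C; Δlog CFU/g versus inoculum. 5 mice/dose, run twice.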

Staphylococcus aureus [19] = test: Antimicrobial activity against methicillin-resistant Staphylococcus aureus OC 8525 infected immunocompetent SKH1 mouse assessed as lesion volume at 1.6 mg/kg/day, sc measured after 48 hrs postinfection (reference value: 1535 mm3); details: route subcutaneous
Staphylococcus aureus [20] = test: Antimicrobial activity against methicillin-resistant Staphylococcus aureus OC 8525 infected immunocompetent SKH1 mouse assessed as lesion volume at 100 mg/kg/day, sc measured after 48 hrs postinfection (reference value: 1535 mm3); details: route subcutaneous
[21] = Tmax in immunocompetent SKH1 mouse skin at 50 mg/kg, sc; type: ADME, organism-based, Zone of skin; design: dose 50 mg/kg, route subcutaneous; method in brief: as §1
Staphylococcus aureus [22] = test: Antimicrobial activity against methicillin-resistant Staphylococcus aureus OC 8525 infected immunocompetent SKH1 mouse assessed as lesion volume at 25 mg/kg/day, sc measured after 48 hrs postinfection (reference value: 1535 mm3); details: route subcutaneous
Staphylococcus aureus [23] = test: Antimicrobial activity against methicillin-resistant Staphylococcus aureus OC 8525 assessed as inhibition of growth by broth microdilution method; type: functional
[24] = Tmax in immunocompromized SKH1 mouse plasma at 50 mg/kg, sc; type: ADME, organism-based; design: dose 50 mg/kg, route subcutaneous; method in brief: as §1
Pseudomonas aeruginosa [25] = test: Antimicrobial activity against Pseudomonas aeruginosa OC 4354 assessed as inhibition of growth by broth microdilution method; type: functional
Plasma [26] = test: fCmax in immunocompetent SKH1 mouse plasma at 12.5 mg/kg, sc; type: ADME, organism-based; design: dose 12.5 mg/kg, route subcutaneous; details: in vivo; method in brief: as §1
[27] = Tmax in immunocompetent SKH1 mouse plasma at 50 mg/kg, sc; type: ADME, organism-based; design: dose 50 mg/kg, route subcutaneous; method in brief: as §1
Pseudomonas aeruginosa [28] = test: Antimicrobial activity against Pseudomonas aeruginosa OC 4354 infected in immunocompromized SKH1 mouse assessed as log change in bacterial colony forming unit at 25 mg/kg/day, sc; type: functional; details: route subcutaneous; method in brief: as §2
Zone of skin [29] = test: fAUC (0-infinity) in immunocompromized SKH1 mouse skin at 50 mg/kg, sc; type: ADME, organism-based; design: dose 50 mg/kg, route subcutaneous; details: in vivo; method in brief: as §1
Pseudomonas aeruginosa [30] = test: Antimicrobial activity against Pseudomonas aeruginosa OC 4354 infected in immunocompromized SKH1 mouse assessed as lesion volume at 1.6 mg/kg/day, sc measured after 48 hrs postinfection (reference value: 2195 mm3); type: functional; details: route subcutaneous

Nc1nc(/C(=N/O)C(=O)N[C@@H]2C(=O)N3C(C(=O)O)=C(/C=C4\CCN([C@@H]5CCNC5)C4=O)CS[C@H]23)ns1 [CEFTOBIPROLE]
Activity (Pseudomonas aeruginosa [1]): 552 mm3
Activity (Staphylococcus aureus [2]): 937 mm3
half-life [3]: 76 min
fT>MIC [4]: >4 h
fAUC (Plasma [5]): 481 µg·min/mL
fCmax (Plasma [6]): 69 µg/mL
fAUC (Plasma [7]): 2011 µg·min/mL
half-life [8]: 30 min
deltalog10CFU (Staphylococcus aureus [9]): -1.7
fAUC (Zone of skin [10]): 652 µg·min/mL
Tmax [11]: 15 min
fCmax (Zone of skin [12]): 17 µg/g
fT>MIC [13]: >17%
Activity (Pseudomonas aeruginosa [14]): 373 mm3
Activity (Staphylococcus aureus [15]): 896 mm3
half-life [16]: 17 min
deltalog10CFU (Staphylococcus aureus [17]): 1.5
deltalog10CFU (Pseudomonas aeruginosa [18]): -1.4
Activity (Staphylococcus aureus [19]): 1058 mm3
Activity (Staphylococcus aureus [20]): 484 mm3
Tmax [21]: 15 min
Activity (Staphylococcus aureus [22]): 642 mm3
MIC (Staphylococcus aureus [23]): 1 µg/mL
Tmax [24]: 7.5 min
MIC (Pseudomonas aeruginosa [25]): 4 µg/mL
fCmax (Plasma [26]): 17 µg/mL
Tmax [27]: 7.5 min
deltalog10CFU (Pseudomonas aeruginosa [28]): -1.3
fAUC (Zone of skin [29]): 690 µg·min/mL
Activity (Pseudomonas aeruginosa [30]): 1833 mm3
